Data reported in ChEMBL document CHEMBL1949535, “Synthesis and preliminary antibacterial evaluation of Linezolid-like 1,2,4-oxadiazole derivatives” (2012).
Converted amounts (≈) assume the structure as drawn.

What was measured:
Assay type in all cases: functional
Staphylococcus aureus [1] = experiment: Antibacterial activity against methicillin-sensitive Staphylococcus aureus ATCC 25923 after 16 to 20 hrs by microbroth dilution method
How it was run: (§1)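 CLSI broth microdilution in Mueller-Hinton broth. Compounds were dissolved in 100% DMSO and serially two-fold diluted to cover 0.12 to >256 mg/L. An equal volume of inoculum at 1 × 10⁶ CFU/mL was added, then plates were incubated at 35 °C for 16–20 h. MIC was the lowest concentration with no visible growth. DMSO and uninoculated-medium controls were run in parallel.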

Staphylococcus aureus [2] = experiment: Antibacterial activity against methicillin-resistant glycopeptide-intermediate Staphylococcus aureus Mu50 after 16 to 20 hrs by microbroth dilution method
How it was run: (§2)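 CLSI broth microdilution in Mueller-Hinton broth. Compound stocks in 100% DMSO, serially diluted two-fold to 0.12->256 mg/L. An equal volume of inoculum at 1 x 10⁶ CFU/mL was added to each well. Plates were incubated 16-20 h at 35 °C. MIC (mg/L) was taken as the lowest concentration with no visible growth. DMSO and uninoculated-medium controls were run in parallel.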

Streptococcus pneumoniae = experiment: Antibacterial activity against Streptococcus pneumoniae PEN-1 after 16 to 20 hrs by microbroth dilution method; settings: PEN I; how it was run: as §1
Streptococcus pyogenes [3] = experiment: Antibacterial activity against erythromycin-sensitive Streptococcus pyogenes 12 after 16 to 20 hrs by microbroth dilution method; how it was run: as §1
Escherichia coli [4] = experiment: Antibacterial activity against Escherichia coli ATCC 25922 after 16 to 20 hrs by microbroth dilution method; how it was run: as §1
Staphylococcus aureus [5] = experiment: Antibacterial activity against Staphylococcus aureus ATCC 43300 after 16 to 20 hrs by microbroth dilution method; how it was run: as §1
Streptococcus pyogenes [6] = experiment: Antibacterial activity against erythromycin-resistant Streptococcus pyogenes 6 after 16 to 20 hrs by microbroth dilution method; how it was run: as §2
Staphylococcus aureus [7] = experiment: Antibacterial activity against methicillin-resistant Staphylococcus aureus C530 after 16 to 20 hrs by microbroth dilution method; how it was run: as §2
Serratia marcescens = experiment: Antibacterial activity against Serratia marcescens Mel 522 after 16 to 20 hrs by microbroth dilution method; how it was run: as §1
Escherichia coli [8] = experiment: Antibacterial activity against Escherichia coli 3350 after 16 to 20 hrs by microbroth dilution method; how it was run: as §1
Staphylococcus aureus [9] = experiment: Antibacterial activity against methicillin-sensitive Staphylococcus aureus ATCC 29213 after 16 to 20 hrs by microbroth dilution method; how it was run: as §1
Streptococcus pyogenes [10] = experiment: Antibacterial activity against Streptococcus pyogenes ATCC 19615 after 16 to 20 hrs by microbroth dilution method; how it was run: as §2
Streptococcus pyogenes [11] = experiment: Antibacterial activity against erythromycin-resistant Streptococcus pyogenes 47 after 16 to 20 hrs by microbroth dilution method; how it was run: as §2
Streptococcus pyogenes [12] = experiment: Antibacterial activity against erythromycin-resistant Streptococcus pyogenes 24 after 16 to 20 hrs by microbroth dilution method; how it was run: as §2
Streptococcus pyogenes [13] = experiment: Antibacterial activity against erythromycin-sensitive Streptococcus pyogenes 9 after 16 to 20 hrs by microbroth dilution method; how it was run: as §1
Streptococcus pyogenes [14] = experiment: Antibacterial activity against erythromycin-sensitive Streptococcus pyogenes 3 after 16 to 20 hrs by microbroth dilution method; how it was run: as §1
Streptococcus pyogenes [15] = experiment: Antibacterial activity against compound-resistant Streptococcus pyogenes 47 after 16 to 20 hrs by microbroth dilution method; how it was run: as §2
Streptococcus pyogenes [16] = experiment: Antibacterial activity against compound-resistant Streptococcus pyogenes 24 after 16 to 20 hrs by microbroth dilution method; how it was run: as §2

Row | Compound | MIC (Staphylococcus aureus [1]) [µg/mL] | MIC (Staphylococcus aureus [2]) [µg/mL] | MIC (Streptococcus pneumoniae) [µg/mL] | MIC (Streptococcus pyogenes [3]) [µg/mL] | MIC (Escherichia coli [4]) [µg/mL] | MIC (Staphylococcus aureus [5]) [µg/mL] | MIC (Streptococcus pyogenes [6]) [µg/mL] | MIC (Staphylococcus aureus [7]) [µg/mL] | MIC (Serratia marcescens) [µg/mL] | MIC (Escherichia coli [8]) [µg/mL] | MIC (Staphylococcus aureus [9]) [µg/mL] | MIC (Streptococcus pyogenes [10]) [µg/mL] | MIC (Streptococcus pyogenes [11]) [µg/mL] | MIC (Streptococcus pyogenes [12]) [µg/mL] | MIC (Streptococcus pyogenes [13]) [µg/mL] | MIC (Streptococcus pyogenes [14]) [µg/mL] | MIC (Streptococcus pyogenes [15]) [µg/mL] | MIC (Streptococcus pyogenes [16]) [µg/mL]
1 | CC(=O)NCc1noc(-c2ccc(N3CCOCC3)cc2)n1 | > 256 | > 256 | 128 (≈ 423 µM) | 128 (≈ 423 µM) | > 256 | > 256 | 128 (≈ 423 µM) | > 256 | 128 (≈ 423 µM) | 128 (≈ 423 µM) | > 256 | 128 (≈ 423 µM) | 64 (≈ 212 µM) | 64 (≈ 212 µM) | 128 (≈ 423 µM) | 128 (≈ 423 µM) |  | 
2 | CC(=O)NCc1noc(-c2ccc(N3CCOCC3)c(F)c2)n1 | > 256 | > 256 | > 256 | 128 (≈ 400 µM) | 128 (≈ 400 µM) | > 256 | 128 (≈ 400 µM) | > 256 | > 256 | 128 (≈ 400 µM) | > 256 | 128 (≈ 400 µM) | > 256 | 128 (≈ 400 µM) | > 256 | > 256 |  | 
3 | CC(=O)NCc1noc(-c2cc(F)c(N3CCOCC3)c(F)c2)n1 | > 256 | > 256 | > 256 | > 256 | 128 (≈ 378 µM) | > 256 | 128 (≈ 378 µM) | > 256 | > 256 | 128 (≈ 378 µM) | > 256 | 128 (≈ 378 µM) | 128 (≈ 378 µM) | > 256 | > 256 | > 256 |  | 
4 | CC(=O)NCc1noc(-c2cc(F)c(N3CCOCC3)c(F)c2F)n1 | > 256 | > 256 | > 256 | > 256 | 128 (≈ 359 µM) | > 256 | 128 (≈ 359 µM) | > 256 | > 256 | 128 (≈ 359 µM) | > 256 | 128 (≈ 359 µM) | 128 (≈ 359 µM) | > 256 | > 256 | > 256 |  | 
5 | CC(=O)NCc1noc(-c2c(F)c(F)c(N3CCOCC3)c(F)c2F)n1 | > 256 | > 256 | > 256 | > 256 | 128 (≈ 342 µM) | > 256 | > 256 | > 256 | > 256 | > 256 | > 256 | > 256 | > 256 | > 256 | > 256 | > 256 |  | 
6 | NC(=O)c1noc(-c2ccc(N3CCOCC3)cc2)n1 | > 256 | > 256 | 128 (≈ 467 µM) | 128 (≈ 467 µM) | > 256 | > 256 | 128 (≈ 467 µM) | > 256 | 128 (≈ 467 µM) | 128 (≈ 467 µM) | > 256 | 128 (≈ 467 µM) | > 256 | > 256 | 128 (≈ 467 µM) | 128 (≈ 467 µM) |  | 
7 | NC(=O)c1noc(-c2ccc(N3CCOCC3)c(F)c2)n1 | > 256 | > 256 | > 256 | 128 (≈ 438 µM) | 128 (≈ 438 µM) | > 256 | 128 (≈ 438 µM) | > 256 | 128 (≈ 438 µM) | 128 (≈ 438 µM) | > 256 | 128 (≈ 438 µM) | > 256 | 128 (≈ 438 µM) | > 256 | 128 (≈ 438 µM) |  | 
8 | NC(=O)c1noc(-c2cc(F)c(N3CCOCC3)c(F)c2)n1 | > 256 | > 256 | > 256 | > 256 | 128 (≈ 413 µM) | > 256 | 128 (≈ 413 µM) | > 256 | > 256 | 128 (≈ 413 µM) | > 256 | 128 (≈ 413 µM) | 128 (≈ 413 µM) | > 256 | > 256 | > 256 |  | 
9 | NC(=O)c1noc(-c2cc(F)c(N3CCOCC3)c(F)c2F)n1 | > 256 | > 256 | > 256 | > 256 | 128 (≈ 390 µM) | > 256 | 128 (≈ 390 µM) | > 256 | > 256 | 128 (≈ 390 µM) | > 256 | 128 (≈ 390 µM) | 128 (≈ 390 µM) | > 256 | > 256 | > 256 |  | 
10 | NC(=O)c1noc(-c2c(F)c(F)c(N3CCOCC3)c(F)c2F)n1 | > 256 | > 256 | > 256 | > 256 | 128 (≈ 370 µM) | > 256 | > 256 | > 256 | > 256 | > 256 | > 256 | > 256 | > 256 | > 256 | > 256 | > 256 |  | 
11 | CO/N=C(\C(=O)N[C@@H]1C(=O)N2C(C(=O)O)=C(CSc3nc(=O)c(O)nn3C)CS[C@H]12)c1csc(N)n1 [CEFTRIAXONE] | 1 (≈ 1.8 µM) | 4 (≈ 7.21 µM) | 0.12 (≈ 0.216 µM) | < 0.12 | 0.12 (≈ 0.216 µM) | 8 (≈ 14.4 µM) | < 0.12 | > 256 | < 0.12 | 4 (≈ 7.21 µM) | 4 (≈ 7.21 µM) | < 0.12 | < 0.12 | < 0.12 | < 0.12 | < 0.12 |  | 
12 | CC[C@H]1OC(=O)[C@H](C)[C@@H](O[C@H]2C[C@@](C)(OC)[C@@H](O)[C@H](C)O2)[C@H](C)[C@@H](O[C@@H]2O[C@H](C)C[C@H](N(C)C)[C@H]2O)[C@](C)(O)C[C@@H](C)C(=O)[C@H](C)[C@@H](O)[C@]1(C)O [ERYTHROMYCIN] |  |  |  |  |  |  |  |  |  |  |  |  |  |  |  |  | > 256 | > 256
13 | CC(=O)NC[C@H]1CN(c2ccc(N3CCOCC3)c(F)c2)C(=O)O1 [LINEZOLID] | 1 (≈ 2.96 µM) |  |  | 0.25 (≈ 0.741 µM) | 4 (≈ 11.9 µM) |  | 0.12 (≈ 0.356 µM) |  | 128 (≈ 379 µM) | > 256 |  | 1 (≈ 2.96 µM) | 1 (≈ 2.96 µM) | 0.12 (≈ 0.356 µM) | 1 (≈ 2.96 µM) | 1 (≈ 2.96 µM) |  | 
